{"source": "ChEMBL document CHEMBL1149069", "about": "“SB-202742, a novel beta-lactamase inhibitor isolated from Spondias mombin” (J Nat Prod, 1994)", "key": {"[1]": {"system": "Proteus mirabilis", "test": "Antimicrobial activity against Proteus mirabilis C977 by microtiter method", "assay_type": "functional", "procedure,_shortened": "(§1)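 Broth microdilution MIC in Oxoid nutrient broth No. 2. Inoculum was a 1/500 dilution of an overnight broth culture, and plates were incubated overnight at 37°.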"}, "[2]": {"system": "Enterococcus faecalis", "test": "Antimicrobial activity against Streptococcus faecalis 1 by microtiter method", "assay_type": "functional", "procedure,_shortened": "as §1"}, "[3]": {"system": "Serratia marcescens", "test": "Antimicrobial activity against Serratia marcescens US32 by microtiter method", "assay_type": "functional", "procedure,_shortened": "as §1"}, "[4]": {"molecular_target": "Beta-lactamase TEM (Escherichia coli, UniProt P62593)", "sequence (P62593 whole entry)": "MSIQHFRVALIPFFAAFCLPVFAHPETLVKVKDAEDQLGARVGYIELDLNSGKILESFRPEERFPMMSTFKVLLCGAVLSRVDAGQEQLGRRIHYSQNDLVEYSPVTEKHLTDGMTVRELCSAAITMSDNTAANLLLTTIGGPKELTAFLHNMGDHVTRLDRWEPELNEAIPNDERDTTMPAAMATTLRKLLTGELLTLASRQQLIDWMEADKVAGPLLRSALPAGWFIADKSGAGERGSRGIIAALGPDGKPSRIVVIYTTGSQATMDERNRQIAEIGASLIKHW", "test": "Inhibition of Escherichia coli JT4 beta-lactamase TEM1 assessed as inhibition of nitrocefin hydrolysis preincubated for 5 mins by microtiter plate assay", "procedure,_shortened": "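Inhibitor was pre-incubated with enzyme for 5 min at 37° before each determination. Enzyme classification follows Bush.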"}, "[5]": {"system": "Bacillus subtilis", "test": "Antimicrobial activity against Bacillus subtilis ATCC 6633 by microtiter method", "assay_type": "functional", "procedure,_shortened": "as §1"}, "[6]": {"system": "Enterobacter cloacae", "test": "Antimicrobial activity against Enterobacter cloacae N1 by microtiter method", "assay_type": "functional", "procedure,_shortened": "as §1"}, "[7]": {"system": "Streptococcus pyogenes", "test": "Antimicrobial activity against Streptococcus pyogenes CN 10 after overnight incubation by Todd Hewitt broth dilution method", "assay_type": "functional", "procedure,_shortened": "(§2)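 Broth microdilution MIC in Todd Hewitt broth. Inoculum was a 1/500 dilution of an overnight broth culture, and plates were incubated overnight at 37°.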"}, "[8]": {"molecular_target": "Beta-lactamase (Staphylococcus aureus) (UniProt P00807)", "sequence (P00807 whole entry)": "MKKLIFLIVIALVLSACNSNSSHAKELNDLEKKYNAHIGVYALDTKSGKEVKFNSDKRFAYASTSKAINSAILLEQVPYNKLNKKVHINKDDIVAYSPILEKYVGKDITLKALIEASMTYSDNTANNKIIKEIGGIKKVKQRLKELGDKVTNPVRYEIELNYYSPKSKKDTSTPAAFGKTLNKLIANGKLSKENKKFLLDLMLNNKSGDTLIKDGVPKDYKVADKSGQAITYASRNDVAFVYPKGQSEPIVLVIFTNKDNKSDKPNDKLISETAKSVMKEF", "test": "Inhibition of Staphylococcus aureus Russell beta-lactamase assessed as inhibition of nitrocefin hydrolysis up to 567 ug/ml pre-incubated for 5 mins by microtiter plate assay", "procedure,_shortened": "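Inhibitor was pre-incubated with the enzyme for 5 min at 37°, then hydrolysis of 200 µM nitrocefin was read on a microtiter plate reader. Inhibitor was tested at concentrations up to 567 µg/ml.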"}, "[9]": {"molecular_target": "T1, Beta-lactamase (Proteus mirabilis, UniProt P30897)", "T1 sequence (P30897 whole entry)": "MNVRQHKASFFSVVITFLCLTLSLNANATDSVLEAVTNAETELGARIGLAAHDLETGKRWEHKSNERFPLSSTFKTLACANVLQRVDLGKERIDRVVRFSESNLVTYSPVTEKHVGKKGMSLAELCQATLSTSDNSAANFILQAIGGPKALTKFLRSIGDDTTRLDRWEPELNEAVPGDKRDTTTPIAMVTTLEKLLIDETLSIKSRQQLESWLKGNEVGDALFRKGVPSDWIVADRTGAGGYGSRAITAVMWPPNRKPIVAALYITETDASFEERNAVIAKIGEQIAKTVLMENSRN", "test": "Inhibition of Proteus mirabilis C889 beta-lactamase assessed as inhibition of nitrocefin hydrolysis preincubated for 5 mins by microtiter plate assay"}, "[10]": {"test": "Inhibition of Escherichia coli K-12 beta-lactamase OXA1 assessed as inhibition of nitrocefin hydrolysis pre-incubated for 5 mins by microtiter plate assay"}, "[11]": {"system": "Staphylococcus saprophyticus", "test": "Antimicrobial activity against Staphylococcus saprophyticus Fl2 by microtiter method", "assay_type": "functional", "procedure,_shortened": "as §1"}, "[12]": {"system": "Staphylococcus aureus", "test": "Antimicrobial activity against Staphylococcus aureus Russell by microtiter method", "assay_type": "functional", "procedure,_shortened": "as §1"}, "[13]": {"system": "Staphylococcus aureus", "test": "Antimicrobial activity against Staphylococcus aureus Oxford by microtiter method", "assay_type": "functional", "procedure,_shortened": "as §1"}, "[14]": {"molecular_target": "Beta-lactamase (Enterobacter cloacae, UniProt P05364)", "sequence (P05364 whole entry)": "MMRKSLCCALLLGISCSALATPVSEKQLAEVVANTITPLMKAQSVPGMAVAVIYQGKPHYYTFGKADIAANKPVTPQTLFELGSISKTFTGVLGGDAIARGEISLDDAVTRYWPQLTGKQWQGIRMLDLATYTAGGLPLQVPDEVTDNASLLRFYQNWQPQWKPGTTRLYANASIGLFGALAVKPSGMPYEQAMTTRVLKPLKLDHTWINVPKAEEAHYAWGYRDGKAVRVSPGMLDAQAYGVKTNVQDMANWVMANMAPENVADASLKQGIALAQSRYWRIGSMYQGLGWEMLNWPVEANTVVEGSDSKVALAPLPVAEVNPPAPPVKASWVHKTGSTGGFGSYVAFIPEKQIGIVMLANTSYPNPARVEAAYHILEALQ", "test": "Inhibition of Enterobacter cloacae P99 beta-lactamase assessed as inhibition of nitrocefin hydrolysis pre-incubated for 5 mins by microtiter plate assay"}, "[15]": {"test": "Inhibition of Escherichia coli K-12 beta-lactamase PSE-4 assessed as inhibition of nitrocefin hydrolysis preincubated for 5 mins by microtiter plate assay"}, "[16]": {"system": "Klebsiella pneumoniae", "test": "Antimicrobial activity against Klebsiella pneumoniae A by microtiter method", "assay_type": "functional", "procedure,_shortened": "as §1"}, "[17]": {"system": "Escherichia coli", "test": "Antimicrobial activity against Escherichia coli NCTC-10418 by microtiter method", "assay_type": "functional", "procedure,_shortened": "as §1"}, "[18]": {"system": "Streptococcus pneumoniae", "test": "Antimicrobial activity against Streptococcus pneumoniae PU7 after overnight incubation by Todd Hewitt broth dilution method", "assay_type": "functional", "procedure,_shortened": "as §2"}, "[19]": {"molecular_target": "Beta-lactamase (Pseudomonas aeruginosa (strain ATCC 15692 / PAO1 / 1C / PRS 101 / LMG12228), UniProt P24735)", "sequence (P24735 whole entry)": "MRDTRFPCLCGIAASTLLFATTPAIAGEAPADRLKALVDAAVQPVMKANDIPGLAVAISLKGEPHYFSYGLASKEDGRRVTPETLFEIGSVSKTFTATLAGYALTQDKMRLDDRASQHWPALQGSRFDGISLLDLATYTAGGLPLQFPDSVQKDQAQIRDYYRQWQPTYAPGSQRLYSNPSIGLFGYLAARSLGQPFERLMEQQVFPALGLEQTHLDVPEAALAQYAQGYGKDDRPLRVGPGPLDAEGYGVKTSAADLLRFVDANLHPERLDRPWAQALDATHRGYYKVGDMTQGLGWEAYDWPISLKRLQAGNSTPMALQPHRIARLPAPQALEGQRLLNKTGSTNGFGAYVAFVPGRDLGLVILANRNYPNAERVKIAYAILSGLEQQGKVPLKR", "test": "Inhibition of Pseudomonas aeruginosa A beta-lactamase assessed as inhibition of nitrocefin hydrolysis preincubated for 5 mins by microtiter plate assay"}, "[20]": {"system": "Pseudomonas aeruginosa", "test": "Antimicrobial activity against Pseudomonas aeruginosa 1771P by microtiter method", "assay_type": "functional", "procedure,_shortened": "as §1"}, "[21]": {"system": "Staphylococcus epidermidis", "test": "Antimicrobial activity against Staphylococcus epidermidis NCTC 11047 by microtiter method", "assay_type": "functional", "procedure,_shortened": "as §1"}, "[22]": {"system": "Staphylococcus aureus", "test": "Antimicrobial activity against Staphylococcus aureus Smith by microtiter method", "assay_type": "functional", "procedure,_shortened": "as §1"}}, "note": "pIC50: −log10 of the molar value. Active and inactive are the calls of the source. The calls are words filed in the database; no cut-off is given here.", "data": [{"smiles": "CC/C=C\\C/C=C\\C/C=C\\CCCCCCCc1cccc(O)c1C(=O)O", "values": [{"measurement": "MIC", "setting": "[1]", "result": "> 256", "unit": "µg/mL"}, {"measurement": "MIC", "setting": "[2]", "result": 0.25, "unit": "µg/mL"}, {"measurement": "MIC", "setting": "[3]", "result": "> 256", "unit": "µg/mL"}, {"measurement": "pIC50", "setting": "[4]", "result": 4.87}, {"measurement": "MIC", "setting": "[5]", "result": 4, "unit": "µg/mL"}, {"measurement": "MIC", "setting": "[6]", "result": "> 256", "unit": "µg/mL"}, {"measurement": "MIC", "setting": "[7]", "result": 2, "unit": "µg/mL"}, {"measurement": "Activity", "setting": "[8]", "result": "inactive"}, {"measurement": "pIC50", "setting": "[9]", "result": 3.52}, {"measurement": "IC50", "setting": "[10]", "result": 79.7, "unit": "µg/mL"}, {"measurement": "MIC", "setting": "[11]", "result": 2, "unit": "µg/mL"}, {"measurement": "MIC", "setting": "[12]", "result": 32, "unit": "µg/mL"}, {"measurement": "MIC", "setting": "[13]", "result": 8, "unit": "µg/mL"}, {"measurement": "pIC50", "setting": "[14]", "result": 4.35}, {"measurement": "IC50", "setting": "[15]", "result": 10.1, "unit": "µg/mL"}, {"measurement": "MIC", "setting": "[16]", "result": "> 256", "unit": "µg/mL"}, {"measurement": "MIC", "setting": "[17]", "result": "> 256", "unit": "µg/mL"}, {"measurement": "MIC", "setting": "[18]", "result": 2, "unit": "µg/mL"}, {"measurement": "pIC50", "setting": "[19]", "result": 3.96}, {"measurement": "MIC", "setting": "[20]", "result": "> 256", "unit": "µg/mL"}, {"measurement": "MIC", "setting": "[21]", "result": 2, "unit": "µg/mL"}, {"measurement": "MIC", "setting": "[22]", "result": 2, "unit": "µg/mL"}]}, {"smiles": "O=C(O)[C@H]1/C(=C/CO)O[C@@H]2CC(=O)N21", "note": "[CLAVULANIC ACID]", "values": [{"measurement": "IC50", "setting": "[10]", "result": 0.35, "unit": "µg/mL"}]}]}
